Compound activity deposited in PubChem by several laboratories.
In the library only some 3.3% were active in any assay of this set; here they are far more common.
NRP1-CendR mod = NRP-1/CendR interaction modulation; hit rate 0.85% among 360,000; AID 602438; inhibition, % at 25 µM; FAM-RPARPAR peptide binding to NRP-1, fluorescence polarization; O14786;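 active = inhibition or corrected inhibition above about 18%, plus a signal ratio from 0.5 to 1.5, limit read from the data, passing the limit was not always enough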
ABCB6 inh 2 = human ABCB6 transporter inhibition; fluorescence ratio to DMSO, % at 10 µM; K562-ABCB6 porphyrin accumulation, flow cytometry, 1 h; stronger effect = lower value; AID 602162; hit rate 0.19% among 360,000; Q9NP58;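 active = fluorescence ratio to DMSO below 75%, the collection mean minus 3 SD; inconclusive = too few cells collected in the well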;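 also: signal is porphyrin accumulated inside mitochondria; 100% equals median channel fluorescence of DMSO control wells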
Myeloid diff 2 = compounds promoting myeloid differentiation | ER-HoxA9 myeloid progenitors, lysozyme-GFP differentiation, flow cytometry | calls only at 10 µM | hit rate 1% among 360,000 | AID 624256;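 active = normalized GFP-positive differentiation at or above the plate's own cutoff, the solvent-only control mean plus 3 SD; inconclusive = no clear call, values can overlap the other calls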;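 also: cells exposed to compound for four days before flow analysis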
ATG4B inhibitor = blocks human ATG4B protease cleavage of LC3 substrate; Q9Y4P1; ATG4B cleavage of LC3-PLA2, NBD-HPC fluorescence, 1 h; inhibition, % at 8.33 µM; hit rate 0.51% among 340,000; AID 504462; in the data active = inhibition above about 40%
Target sequence (Q9Y4P1 whole entry, looked up): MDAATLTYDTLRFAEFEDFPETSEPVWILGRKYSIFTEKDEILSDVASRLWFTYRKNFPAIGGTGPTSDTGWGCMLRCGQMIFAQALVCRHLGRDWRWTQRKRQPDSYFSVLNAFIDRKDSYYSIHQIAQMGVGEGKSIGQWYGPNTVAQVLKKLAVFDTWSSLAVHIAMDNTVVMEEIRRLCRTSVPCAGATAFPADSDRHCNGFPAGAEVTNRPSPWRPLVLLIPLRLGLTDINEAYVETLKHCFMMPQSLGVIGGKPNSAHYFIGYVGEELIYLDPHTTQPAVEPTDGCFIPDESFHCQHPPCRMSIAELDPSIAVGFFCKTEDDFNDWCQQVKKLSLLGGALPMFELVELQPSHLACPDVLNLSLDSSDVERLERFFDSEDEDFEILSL
Arr AP2 block = blocks beta-arrestin peptide binding to AP2 adaptin | FITC-arrestin peptide / GST-AP2 beads, flow cytometry; AP2 beta2 appendage carries R879A mutation | inhibition, % at 10 µM | hit rate 0.31% among 340,000;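 active = inhibition above a set limit, near 3 SD of compounds lacking own fluorescence, cut at about 54% in these data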;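 also: plate controls were DMSO wells for no effect and 5 µM unlabelled arrestin peptide for full effect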
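Material – GST-tagged AP2 beta2-adaptin appendage (R879A) on 4 µm glutathione beads · Probe or stimulus – fluorescein-tagged arrestin peptide at 50 nM final · Timing – 12 min plus 1 h, RT · Detection – bead flow cytometry, FITC channel · Read-out basis – inhibition as reduced fluorescein signal on beads, percent · Medium – PBS plus Tween 20 (0.05%) and BSA (0.1%)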
Exocytosis inh = blocks lytic granule exocytosis; TALL-104 LAMP-1 surface exposure, flow cytometry; cells stimulated with thapsigargin and PMA; inhibition, % at 10 µM; hit rate 0.66% among 360,000; AID 651702;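 active = inhibition above about 55%, limit read from the data; inconclusive = no clear call, values can overlap the other calls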
* hit, by the source's call.

Screening CN1C(=O)N(c2ccccc2)C(Nc2nncs2)C1(C)C (stereo unspecified) returned NRP1-CendR mod 5, ABCB6 inh 2 99, Myeloid diff 2 active, ATG4B inhibitor 11, Arr AP2 block 6 and Exocytosis inh 1.
`O=C1c2ccccc2[C@@H]2C[C@@H](O)[C@H](Nc3cccc4ccccc34)CCN12` gave NRP1-CendR mod -16, ABCB6 inh 2 108, Myeloid diff 2 inactive, ATG4B inhibitor -2, Arr AP2 block 6 and Exocytosis inh 2.
For CC(CN1CCN(Cc2ccccc2)CC1)c1ccccc1 (stereo unspecified) the results were NRP1-CendR mod -4, ABCB6 inh 2 101, Myeloid diff 2 inactive, ATG4B inhibitor -4, Arr AP2 block 13 and Exocytosis inh 61*.
Screening CCCC/C=C/C(NC(=O)CCc1ccccc1)c1ccccc1 (stereo unspecified) returned NRP1-CendR mod 5, ABCB6 inh 2 98, Myeloid diff 2 active, ATG4B inhibitor 4, Arr AP2 block 22 and Exocytosis inh 7.
Screening CCOC(=O)C1=C(C)N=c2s/c(=C/c3ccc(OCC(=O)O)cc3)c(=O)n2C1c1ccc(F)cc1 (stereo unspecified) returned NRP1-CendR mod -31, ABCB6 inh 2 103, Myeloid diff 2 active, ATG4B inhibitor 21, Arr AP2 block -8 and Exocytosis inh -10.
COc1ccc(N2CCN(C(=O)c3ccc(COc4ccc([N+](=O)[O-])cc4)o3)CC2)cc1 was read as NRP1-CendR mod 12, ABCB6 inh 2 94, Myeloid diff 2 inactive, ATG4B inhibitor -4, Arr AP2 block 3 and Exocytosis inh 5.
`Cc1cccc(COCCN2CCN(S(=O)(=O)c3ccccc3)CCC2=O)c1` gave NRP1-CendR mod 9, ABCB6 inh 2 101, Myeloid diff 2 active, ATG4B inhibitor 4, Arr AP2 block -1 and Exocytosis inh 3.
For Cc1ccc([N+](=O)[O-])cc1S(=O)(=O)Nc1cccc(S(=O)(=O)NC2=NCCC2)c1 the results were NRP1-CendR mod 0, ABCB6 inh 2 101, Myeloid diff 2 inactive, ATG4B inhibitor 6, Arr AP2 block -7 and Exocytosis inh 2.
`COc1ccc(CNC(=O)c2cc(C3CC3)nc3c2cnn3C(C)C)cc1` gave NRP1-CendR mod -7, ABCB6 inh 2 100, Myeloid diff 2 inactive, ATG4B inhibitor -9, Arr AP2 block 21 and Exocytosis inh 1.
Screening CCOC(=O)CC12CN3CN(C1)CC(CC(=O)OCC)(C3)C2=O returned NRP1-CendR mod 1, ABCB6 inh 2 97, Myeloid diff 2 active, ATG4B inhibitor -4, Arr AP2 block 0 and Exocytosis inh 6.
For NS(=O)(=O)c1ccc(CCNc2ccn3nc(-c4ccccc4)cc3n2)cc1 the results were NRP1-CendR mod -4, ABCB6 inh 2 103, Myeloid diff 2 inactive and Exocytosis inh 1.
`Cc1ccc(NC(=O)c2ccc(-c3nn(C)c(=O)c4ccccc34)cc2)cc1` gave NRP1-CendR mod -4, ABCB6 inh 2 100, Myeloid diff 2 active, ATG4B inhibitor -7, Arr AP2 block 10 and Exocytosis inh -3.
For O=C1N=C(N2CCOCC2)S/C1=C/c1ccc(-c2ccc(F)cc2)o1 the results were NRP1-CendR mod 3, ABCB6 inh 2 101, Myeloid diff 2 inactive, ATG4B inhibitor -1, Arr AP2 block 4 and Exocytosis inh 8.
`COc1ccc(CC(=O)Nc2ccc3c(c2)OCO3)cc1S(=O)(=O)N1CCOCC1` gave NRP1-CendR mod 22*, ABCB6 inh 2 88, Myeloid diff 2 inactive, ATG4B inhibitor -6, Arr AP2 block -1 and Exocytosis inh 1.
For Cn1nccc1C(=O)Nc1sc2c(c1C#N)CCCC2 the results were NRP1-CendR mod -9, ABCB6 inh 2 91, Myeloid diff 2 inactive, ATG4B inhibitor -3, Arr AP2 block 15 and Exocytosis inh 4.
Screening CC(=O)Cc1nsc(NC(=O)c2cn(-c3ccccc3)nc2-c2ccc(Br)cc2)n1 returned NRP1-CendR mod 32*, ABCB6 inh 2 93, Myeloid diff 2 inactive, ATG4B inhibitor 3, Arr AP2 block 30 and Exocytosis inh 1.
Screening Cc1ccc(OCC(O)Cn2c(=N)n(Cc3ccccc3)c3ccccc32)cc1 (stereo unspecified) returned NRP1-CendR mod -8, ABCB6 inh 2 95, Myeloid diff 2 active, ATG4B inhibitor 6, Arr AP2 block 3 and Exocytosis inh 15.
Cn1c(=O)c2[nH]c(COc3ccccc3)nc2n(C)c1=O was read as NRP1-CendR mod 32*, ABCB6 inh 2 100, Myeloid diff 2 inactive, ATG4B inhibitor -2, Arr AP2 block 10 and Exocytosis inh 30.
`COC(=O)C[C@@H]1CC[C@H](NC(=O)c2cnccn2)[C@@H](CO)O1` gave NRP1-CendR mod 0, Myeloid diff 2 inactive and Exocytosis inh -15.
COc1ccc(OC)c(/C=C/C(=O)OCC(=O)NCc2ccccc2)c1 was read as NRP1-CendR mod 32*, ABCB6 inh 2 93, Myeloid diff 2 inactive, ATG4B inhibitor -1, Arr AP2 block -2 and Exocytosis inh -3.
For O=C(CC1SCCNC1=O)Nc1ccc(F)c(Cl)c1 (stereo unspecified) the results were NRP1-CendR mod -14, ABCB6 inh 2 103, Myeloid diff 2 inactive, ATG4B inhibitor 2, Arr AP2 block -6 and Exocytosis inh 5.
O=C(C1CCCC1)N1CCN=C1SCc1cccc([N+](=O)[O-])c1 was read as NRP1-CendR mod 0, ABCB6 inh 2 96, Myeloid diff 2 inactive, ATG4B inhibitor 2, Arr AP2 block -5 and Exocytosis inh -1.
`Cc1ccc(O)c(C(=O)c2cnn(C(=O)Cc3csc(C)n3)c2)c1` gave NRP1-CendR mod -29, ABCB6 inh 2 99, Myeloid diff 2 inactive, ATG4B inhibitor 43*, Arr AP2 block 11 and Exocytosis inh 4.
For CCc1ccc(NC(=O)CNC(=O)[C@@H]2Cc3ccccc3CN2)cc1 the results were NRP1-CendR mod -1, ABCB6 inh 2 98, Myeloid diff 2 inactive, ATG4B inhibitor 5, Arr AP2 block 2 and Exocytosis inh 53.
`COc1ccc(OC)c(/C=C/C(=O)N(C)CC(=O)Nc2cc(C)ccc2C)c1` gave NRP1-CendR mod -12, ABCB6 inh 2 107, Myeloid diff 2 inactive, ATG4B inhibitor -2, Arr AP2 block 5 and Exocytosis inh -3.
COc1cccc(C2=NNC(=NCc3ccccc3)SC2)c1 was read as NRP1-CendR mod 31*, ABCB6 inh 2 100, Myeloid diff 2 inactive, ATG4B inhibitor 7, Arr AP2 block 6 and Exocytosis inh -2.
